Most compounds without a hit are left out; they make up all but 2.2% or so of the library.
FLuc stim CS = affects firefly luciferase, flagging false hits in luciferase stimulation screens; activation factor at 10 µM; P08659; ATPlite luciferase biochemical, luminescence, 10 min; 0 = ATP-free wells, 1 = DMSO control; 200,000 tested, under 10 active;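 active means luciferase activation factor, scaled between plate controls, of at least 2 with compound at 10 µM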
Target sequence (P08659 whole entry, looked up): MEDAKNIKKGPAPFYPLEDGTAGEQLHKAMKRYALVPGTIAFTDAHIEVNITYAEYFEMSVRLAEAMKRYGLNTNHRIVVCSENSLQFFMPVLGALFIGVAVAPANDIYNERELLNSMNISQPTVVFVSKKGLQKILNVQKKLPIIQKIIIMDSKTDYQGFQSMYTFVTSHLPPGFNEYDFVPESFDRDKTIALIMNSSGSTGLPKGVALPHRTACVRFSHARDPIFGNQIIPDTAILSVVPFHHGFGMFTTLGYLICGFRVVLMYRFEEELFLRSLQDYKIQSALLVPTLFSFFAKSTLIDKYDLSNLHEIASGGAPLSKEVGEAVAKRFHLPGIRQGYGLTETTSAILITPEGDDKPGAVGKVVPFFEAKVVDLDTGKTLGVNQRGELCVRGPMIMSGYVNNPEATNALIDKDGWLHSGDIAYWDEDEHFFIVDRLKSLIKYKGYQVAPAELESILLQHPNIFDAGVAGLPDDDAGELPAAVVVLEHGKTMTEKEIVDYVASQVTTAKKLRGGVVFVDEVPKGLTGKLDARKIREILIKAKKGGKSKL
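System: luciferase plus luciferin reagent, cell-free; medium: PBS as buffer for the ATP substrate; dosing: test compounds dosed from 2 mM stocks in 100% DMSO; timing: 10 min post-reagent at room temperature; measured by: luminescence measurement of luciferase light output; evaluation: luciferase activation, seen as luminescence increase over controls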
C8 TRAIL sens = caspase-8 TRAIL sensitization. NB7+C8 cells + TRAIL, ATPlite viability luminescence. inhibition (viability loss, TRAIL sensitization), % at 10 µM. 1% of 360,000 active;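 active means compounds causing at least 50% loss of cell viability in the single-dose screen, relative to plate controls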
PPC-1+TRAIL kill = compounds killing PPC-1 cancer cells with TRAIL present (potentiator screen, no TRAIL-free arm); 0.41% of 220,000 active; PPC-1 cells + TRAIL, ATPLite viability luminescence; cell killing (% activity), % at 4 µM or 5 µM; AID 1443;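 active means cell killing above 50% in the first pass at 4 µM, then a duplicate retest at 5 µM averaging 50% or more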;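 further: plate controls were cells with TRAIL plus DMSO for no effect and medium-only wells lacking cells for full effect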
FLuc inhib CS = inhibits firefly luciferase, flagging false hits in luciferase inhibition screens. ATPLite firefly luciferase biochemical luminescence, 10 min. 1.5% of 200,000 active. inhibition, % at 10 µM. AID 1006;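 active means inhibition above about 50% when tested at 10 µM, limit read from the data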
HSP90 refold inh = inhibitors of HSP90 luciferase refolding in rabbit reticulocyte lysate; luciferase refolding luminescence, 3 h; inhibition, % at 5.6 µM; 0.91% of 290,000 active; AID 1789;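 active means inhibition above the screen-wide mean plus 3 SD, computed separately per campaign, cut at about 16% in these data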;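 further: 0% = DMSO wells and 100% = 60 µM geldanamycin wells; inhibitors lower the luminescence because luciferase stays unfolded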
STAT3 blocker = STAT3 signaling inhibition. inhibition, % at 5.5 µM. 0.89% of 190,000 active. U3A cells, IL-6 STAT3-luciferase reporter, luminescence; host cell line lacks STAT1;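 active means inhibition above the mean inhibition across all screened compounds plus 3 SD, cut at about 44% in these data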;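 further: 0% = DMSO only wells and 100% = 100 µM nifuroxazide control wells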
PPC-1 tox = PPC-1 cell cytotoxicity; shares compounds with PPC-1+TRAIL kill; cytotoxicity, % at 5 µM; PPC-1 viability, ATPlite luminescence, overnight; 50% of 1,200 active; AID 1447;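 active means reconfirmed compounds whose average cytotoxicity reaches 50% or more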;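 further: 0% = DMSO-treated cells and 100% = wells holding medium but no cells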
* = called active by the depositor; / = not tested or not shown.

SMILES	FLuc stim CS	C8 TRAIL sens	PPC-1+TRAIL kill	FLuc inhib CS	HSP90 refold inh	STAT3 blocker	PPC-1 tox
CNC(=O)COC(=O)c1c2c(nc3ccccc13)CCC2	/	-0.1	12.1	/	4.9	/	/
CCn1cc([N+](=O)[O-])c(C(=O)Nc2cc(C)on2)n1	1	-15.9	23.0	-2.3	-5.3	-0.3	/
COc1ccc2cc(-c3ccsc3)ncc2c1	/	47.8	/	/	/	/	/
COc1ccc(C(=O)NC(=S)Nc2nc(C)c(C(=O)N(C)C)s2)cc1	1	14.0	0.9	4.1	0.2	1.1	/
Cc1ccc(C(=O)Nc2cc(C)c(OCC(=O)N3CCOCC3)c(C)c2)cc1	0.1	83.1*	79.0*	87.5*	7.5	12.2	78.9*
Cc1ccc(-n2c(-c3ccc(Br)cc3)c[n+]3c2CCc2ccc4cccnc4c2-3)cc1	1	65.2*	48.3	-3.9	1.7	74.6*	42.7
CCOC(=O)CNC(=O)CSc1nnc(NC(=O)c2ccc(C)cc2)s1	0.1	88.1*	91.8*	94.0*	4.1	72.4*	91.8*
COc1ccc(Cl)cc1C(=O)O/N=C(\N)c1ccc(Cl)cc1	1	4.5	2.0	1.1	2.8	-2.4	/
CCn1cc(C(=O)OCC(=O)c2cc(C)n(-c3ccccc3F)c2C)c(=O)c2ccc(C)nc21	1	-4.8	15.6	-2.1	-0.5	-2.0	/
CCc1nc(CN2CCCC(C(=O)c3ccc4c5c(cccc35)CC4)C2)c(C)[nH]1 (stereo unspecified)	1.1	17.9	12.9	-5.4	2.2	14.0	17.2
Cc1ccc(-c2ccc(NC(=O)C3C4C=CC(C4)C3C(=O)O)cc2)o1 (stereo unspecified)	1	2.8	7.9	3.3	1.0	0.4	17.0
COc1ccc(CNC(=O)c2noc3c2CCCCC3)cc1	1	-7.0	3.0	0.7	-0.4	7.2	-11.9
CC1CCCN(c2ncnc3c2cnn3-c2ccc(Cl)cc2)C1 (stereo unspecified)	/	86.8*	78.5*	/	/	/	79.2*
COCCOC(=O)CSc1ncccc1-c1nc2cc(C)c(C)cc2[nH]1	0.3	65.4*	57.3*	74.8*	-0.4	7.5	59.1*
Cc1cc(C(=O)COC(=O)C2COc3ccccc3O2)c(C)n1CC1CCCO1 (stereo unspecified)	0.7	-12.8	26.7	26.8	9.1	6.3	/
C/C(=N\Nc1cccc2cccnc12)c1ccccn1	0.1	74.7*	47.7	87.1*	7.2	68.1*	44.1
Cc1ccc(C(=O)COC(=O)CCC(=O)Nc2ccccc2Cl)cc1[N+](=O)[O-]	1	-5.5	-12.3	-3.9	3.0	8.2	/
COc1ccc2[nH]c(C(=O)O)c(CCC(=O)O)c2c1	1	-9.1	1.1	0.4	-2.4	-2.5	13.9
O=S(=O)(Cc1noc(-c2ccc(Cl)cc2)n1)Cc1ccco1	/	12.8	-10.0	/	1.9	/	/
CCOC(=O)Nc1ccc2c(c1)nc(CN1CCCCC1)n2C	1	-38.4	-7.4	-3.9	-1.8	13.8	/
COc1ccc([C@H]2C[C@H](O)[C@@H](n3cc(-c4ccc(F)cc4)nn3)CN2Cc2cccs2)cc1	/	35.6	/	/	/	/	/
CC(C)c1ccc(NNC(=O)C2CCC2)cc1	/	2.1	1.3	/	1.8	/	/
O=C(NNC(=O)c1ccc(Oc2ccc(C3SCCS3)cc2)o1)c1ccc(Cl)cc1	/	-10.5	9.3	/	-3.6	/	/
CC(=O)c1c[nH]c(C(=O)NCc2ccccc2Cl)c1	/	4.9	/	/	-1.1	/	/
CCOc1ccc(-c2nc(C)c(C(C)=O)n2O)cc1	0.4	41.3	31.4	63.5*	1.6	-21.0	39.4
COc1ccc(C(=O)/C(=C/N(C)C)S(=O)(=O)c2ccccc2)cc1	1	32.8	-16.9	0.9	6.3	4.2	-44.5
CC(C)C[C@H](NC(=O)c1nc[nH]c1C(=O)N1CCN(c2ccccc2)CC1)C(=O)OCc1ccccc1	/	-1.2	-0.9	/	/	/	/
COc1cc(Br)c(S(=O)(=O)Nc2c(C)n(C)n(-c3ccccc3)c2=O)cc1OC	1.1	-4.9	5.2	-7.4	-0.5	7.5	5.5
Cc1ccc(S(=O)(=O)N2CCOCC2)cc1NC(=O)CSc1nnc(NC2CC2)s1	/	0.7	/	/	/	/	/
C[C@@H]1CN([C@H](C)CO)C(=O)c2cc(Br)cnc2O[C@@H]1CN(C)C(=O)c1ccccc1	/	-17.6	/	/	/	/	/

Source: PubChem (several laboratories)
